In brackets after ≈: the same amount, converted by molar mass. Starred links: 1 amine or outer side, 2 acyl side, 3 side chain; linkers in the order of their positions; H or OH if unused. Positions of bridges follow the written chain, without caps; N, C: chain ends. Non-standard residues stand in square brackets, D forms with d. Residues, ends and D or L forms follow the SMILES beside them. *: point of attachment. hTyr(3S-OH,4S-OH,3'-OSO3H) = N[C@H](C(=O)O)[C@H](O)[C@@H](O)c1ccc(O)c(OS(=O)(=O)O)c1; Orn(4R-OH,5R-OH) = O=C([C@H](C[C@@H](O)[C@@H](O)N[*:3])N[*:1])[*:2]; Pro(3S-OH,4S-Me) = C[C@H]1CN[C@H](C(=O)O)[C@H]1O; X1 = CCCCCOc1ccc(-c2cc(-c3ccc(C(=O)*)cc3)no2)cc1; Gln(3R-OH) = NC(=O)C[C@@H](O)[C@H](N)C(=O)O; Hyp = O=C(O)[C@@H]1C[C@@H](O)CN1
What was measured:
Type in all cases: functional
Candida dubliniensis = assay: Antifungal activity against Candida dubliniensis ATCC MYA-577 after 48 hrs by broth microdilution method; details: ATCC MYA-577, 48 h
Procedure, shortened: (§1)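 CLSI M27-A2 (yeasts) / M38-A (moulds) broth microdilution in RPMI 1640 buffered to pH 7.0 with 0.165 M MOPS. Malassezia furfur got the same medium supplemented with glucose, bile salts, glycerol, glycerol monostearate and Tween 20. Final inoculum 0.65 × 10^3–2.5 × 10^3 CFU/ml for yeasts and 0.87 × 10^4–3.8 × 10^4 CFU/ml for filamentous fungi. Incubation at 35°C except M. racemosus and F. solani, which were held at 30°C.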

Rhizopus arrhizus = assay: Antifungal activity against Rhizopus oryzae NBRC 31005 after 24 hrs by broth microdilution method; details: NBRC 31005, 24 h; procedure, shortened: as §1
Trichosporon asahii = assay: Antifungal activity against Trichosporon asahii JCM 2466 after 48 hrs by broth microdilution method; details: JCM 2466, 48 h; procedure, shortened: as §1
Candida albicans [1] = assay: Antifungal activity against Candida albicans ATCC 24433 after 48 hrs by broth microdilution method; details: ATCC 24433, 48 h
Procedure, shortened: (§2)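 CLSI M27-A2 (yeasts) or M38-A (A. fumigatus) broth microdilution in RPMI 1640 buffered to pH 7.0 with 0.165 M MOPS. Final inocula were 0.65–2.5 × 10^3 CFU/ml for yeasts and 0.87–3.8 × 10^4 CFU/ml for filamentous fungi. Incubation was at 35°C for about 48 h (72 h for C. neoformans). MIC was the lowest concentration giving a prominent (~50%) turbidity drop versus growth control; amphotericin B required complete inhibition.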

Trichophyton rubrum = assay: Antifungal activity against Trichophyton rubrum NBRC 5467 after 72 hrs by broth microdilution method; details: NBRC 5467, 72 h; procedure, shortened: as §1
Candida albicans [2] = assay: Antifungal activity against Candida albicans ATCC 64550 after 47 hrs by broth microdilution method; details: ATCC 64550, 47 h
Procedure, shortened: (§3)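 Fluconazole-resistant or susceptible-dose-dependent C. albicans ATCC strains were tested by broth microdilution in RPMI 1640-MOPS. Inoculum was 1.1 × 10^3–1.5 × 10^3 CFU/ml, with incubation at 35°C for about 47 h. Yeast MIC was read as about 50% turbidity decrease relative to growth control, except amphotericin B, read at complete inhibition.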

Aspergillus fumigatus [3] = assay: Antifungal activity against Aspergillus fumigatus IFM 46895 after 48 hrs by broth microdilution method; details: IFM 46895, 48 h; procedure, shortened: as §1
Cryptococcus neoformans [4] = assay: Antifungal activity against Cryptococcus neoformans ATCC 90112 after 72 hrs by broth microdilution method; details: ATCC 90112, 72 h; procedure, shortened: as §2
Candida albicans [5] = assay: Antifungal activity against Candida albicans ATCC MYA-2732 after 47 hrs by broth microdilution method; details: ATCC MYA-2732, 47 h; procedure, shortened: as §3
Pichia kudriavzevii [6] = assay: Antifungal activity against Candida krusei IFO 0584 after 48 hrs by broth microdilution method; details: IFO 0584, 48 h; procedure, shortened: as §1
Candida albicans [7] = assay: Antifungal activity against Candida albicans TIMM 1623 after 48 hrs by broth microdilution method; details: TIMM 1623, 48 h; procedure, shortened: as §1
[8] = test system: Meyerozyma guilliermondii; assay: Antifungal activity against Candida guilliermondii clinical isolates after 48 hrs by broth microdilution method
Procedure, shortened: (§4)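 Clinical isolates from Japanese hospitals or culture collections were tested by broth microdilution in RPMI 1640-MOPS. Inoculum was 0.57 × 10^3–2.5 × 10^3 CFU/ml for yeasts and 0.4 × 10^4–3.3 × 10^4 CFU/ml for filamentous fungi. Incubation was at 35°C for about 48 h, or 72 h where footnoted. Results were summarised as MIC range, MIC50 and MIC90.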

Candida albicans [9] = assay: Antifungal activity against Candida albicans ATCC 96901 after 47 hrs by broth microdilution method; details: ATCC 96901, 47 h
Procedure, shortened: (§5)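 Fluconazole-resistant or susceptible-dose-dependent ATCC C. albicans strains were tested by CLSI M27-A2 broth microdilution in RPMI 1640–0.165 M MOPS, pH 7.0, with a final inoculum of 1.1–1.5 × 10^3 CFU/ml at 35°C for about 47 h. MIC was the lowest concentration with a prominent (~50%) turbidity decrease relative to growth control; amphotericin B was read at complete inhibition.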

Aspergillus niger = assay: Antifungal activity against Aspergillus niger NBRC 33023 after 48 hrs by broth microdilution method; details: NBRC 33023, 48 h; procedure, shortened: as §1
Aspergillus fumigatus [10] = assay: Antifungal activity against Aspergillus fumigatus TIMM 0063 after 48 hrs by broth microdilution method; details: TIMM 0063, 48 h; procedure, shortened: as §1
Malassezia furfur = assay: Antifungal activity against Malassezia furfur NBRC 0656 after 48 hrs by broth microdilution method; details: NBRC 0656, 48 h; procedure, shortened: as §1
Candida tropicalis = assay: Antifungal activity against Candida tropicalis clinical isolates after 48 hrs by broth microdilution method; procedure, shortened: as §4
Pichia kudriavzevii [11] = assay: Antifungal activity against Candida krusei clinical isolates after 48 hrs by broth microdilution method
Procedure, shortened: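 Japanese hospital Candida isolates were tested by CLSI M27-A2 broth microdilution in RPMI 1640–MOPS, pH 7.0, with inocula of 0.57–2.5 × 10^3 CFU/ml at 35°C for about 48 h. Inocula came from 24-h potato dextrose agar cultures. MIC was the lowest concentration with about 50% turbidity reduction versus growth control (complete inhibition for amphotericin B). Range, MIC50 and MIC90 were reported.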

Nakaseomyces glabratus = assay: Antifungal activity against Candida glabrata clinical isolates after 48 hrs by broth microdilution method; procedure, shortened: as §4
Aspergillus fumigatus [12] = assay: Antifungal activity against Aspergillus fumigatus IFM 49895 after 48 hrs by broth microdilution method; details: IFM 49895, 48 h; procedure, shortened: as §1
[13] = test system: Meyerozyma guilliermondii; assay: Antifungal activity against Candida guilliermondii IFO 10279 after 48 hrs by broth microdilution method; details: IFO 10279, 48 h; procedure, shortened: as §1
Cryptococcus neoformans [14] = assay: Antifungal activity against Cryptococcus neoformans clinical isolates after 72 hrs by broth microdilution method; procedure, shortened: as §4
Mucor racemosus = assay: Antifungal activity against Mucor racemosus NBRC5403 after 24 hrs by broth microdilution method; details: NBRC5403, 24 h
Candida albicans [15] = assay: Antifungal activity against Candida albicans ATCC MYA-1003 after 47 hrs by broth microdilution method; details: ATCC MYA-1003, 47 h; procedure, shortened: as §5
Candida albicans [16] = assay: Antifungal activity against Candida albicans ATCC MYA-575 after 47 hrs by broth microdilution method; details: ATCC MYA-575, 47 h; procedure, shortened: as §5

SMILES: CCCCCOc1ccc(-c2cc(-c3ccc(C(=O)N[C@H]4C[C@@H](O)[C@@H](O)NC(=O)[C@@H]5[C@@H](O)[C@@H](C)CN5C(=O)[C@H]([C@H](O)CC(N)=O)NC(=O)[C@H]([C@H](O)[C@@H](O)c5ccc(O)c(OS(=O)(=O)O)c5)NC(=O)[C@@H]5C[C@@H](O)CN5C(=O)[C@H]([C@@H](C)O)NC4=O)cc3)no2)cc1 [MICAFUNGIN] (X1-[Orn(4R-OH,5R-OH)]T[Hyp][hTyr(3S-OH,4S-OH,3'-OSO3H)][Gln(3R-OH)][Pro(3S-OH,4S-Me)]; lactam 1-C)
- MFC (Candida dubliniensis): 8 µg/mL (≈ 6.3 µM)
- MIC (Candida dubliniensis): 0.125 µg/mL (≈ 0.0984 µM)
- MFC (Rhizopus arrhizus): > 64 µg/mL
- MIC (Rhizopus arrhizus): > 64 µg/mL
- MFC (Trichosporon asahii): > 64 µg/mL
- MIC (Trichosporon asahii): > 64 µg/mL
- MFC (Candida albicans [1]): 0.25 µg/mL (≈ 0.197 µM)
- MIC (Candida albicans [1]): 0.0313 µg/mL (≈ 0.0246 µM)
- MFC (Trichophyton rubrum): > 64 µg/mL
- MIC (Trichophyton rubrum): 0.0313 µg/mL (≈ 0.0246 µM)
- MIC (Candida albicans [2]): 0.0625 µg/mL (≈ 0.0492 µM)
- MFC (Aspergillus fumigatus [3]): > 64 µg/mL
- MIC (Aspergillus fumigatus [3]): 0.0313 µg/mL (≈ 0.0246 µM)
- MFC (Cryptococcus neoformans [4]): > 64 µg/mL
- MIC (Cryptococcus neoformans [4]): > 64 µg/mL
- MIC (Candida albicans [5]): 0.125 µg/mL (≈ 0.0984 µM)
- MFC (Pichia kudriavzevii [6]): 0.25 µg/mL (≈ 0.197 µM)
- MIC (Pichia kudriavzevii [6]): 0.125 µg/mL (≈ 0.0984 µM)
- MFC (Candida albicans [7]): 4 µg/mL (≈ 3.15 µM)
- MIC (Candida albicans [7]): 0.0625 µg/mL (≈ 0.0492 µM)
- MIC50 [8]: 1 µg/mL (≈ 0.787 µM)
- MIC90 [8]: 1 µg/mL (≈ 0.787 µM)
- MIC (Candida albicans [9]): 0.125 µg/mL (≈ 0.0984 µM)
- MFC (Aspergillus niger): > 64 µg/mL
- MIC (Aspergillus niger): 0.0313 µg/mL (≈ 0.0246 µM)
- MFC (Aspergillus fumigatus [10]): > 64 µg/mL
- MIC (Aspergillus fumigatus [10]): 0.0156 µg/mL (≈ 0.0123 µM)
- MFC (Malassezia furfur): > 64 µg/mL
- MIC (Malassezia furfur): > 64 µg/mL
- MIC (Candida tropicalis): 0.0625 µg/mL (≈ 0.0492 µM)
- MIC50 (Candida tropicalis): 0.0625 µg/mL (≈ 0.0492 µM)
- MIC90 (Candida tropicalis): 0.125 µg/mL (≈ 0.0984 µM)
- MIC50 (Pichia kudriavzevii [11]): 0.5 µg/mL (≈ 0.394 µM)
- MIC90 (Pichia kudriavzevii [11]): 0.5 µg/mL (≈ 0.394 µM)
- MIC50 (Nakaseomyces glabratus): 0.0625 µg/mL (≈ 0.0492 µM)
- MIC90 (Nakaseomyces glabratus): 0.0625 µg/mL (≈ 0.0492 µM)
- MFC (Aspergillus fumigatus [12]): > 64 µg/mL
- MIC (Aspergillus fumigatus [12]): 0.0313 µg/mL (≈ 0.0246 µM)
- MFC [13]: 8 µg/mL (≈ 6.3 µM)
- MIC [13]: 0.5 µg/mL (≈ 0.394 µM)
- MIC (Cryptococcus neoformans [14]): > 64 µg/mL
- MIC50 (Cryptococcus neoformans [14]): > 64 µg/mL
- MIC90 (Cryptococcus neoformans [14]): > 64 µg/mL
- MFC (Mucor racemosus): > 64 µg/mL
- MIC (Mucor racemosus): 32 µg/mL (≈ 25.2 µM)
- MIC (Candida albicans [15]): 0.125 µg/mL (≈ 0.0984 µM)
- MIC (Candida albicans [16]): 0.125 µg/mL (≈ 0.0984 µM)

SMILES: OC(Cn1cncn1)(Cn1cncn1)c1ccc(F)cc1F [FLUCONAZOLE]
- MFC (Candida dubliniensis): > 64 µg/mL
- MIC (Candida dubliniensis): 0.125 µg/mL (≈ 0.408 µM)
- MFC (Rhizopus arrhizus): > 64 µg/mL
- MIC (Rhizopus arrhizus): > 64 µg/mL
- MFC (Trichosporon asahii): > 64 µg/mL
- MIC (Trichosporon asahii): 1 µg/mL (≈ 3.27 µM)
- MFC (Candida albicans [1]): > 64 µg/mL
- MIC (Candida albicans [1]): 0.125 µg/mL (≈ 0.408 µM)
- MFC (Trichophyton rubrum): > 64 µg/mL
- MIC (Trichophyton rubrum): 0.25 µg/mL (≈ 0.816 µM)
- MIC (Candida albicans [2]): 16 µg/mL (≈ 52.2 µM)
- MFC (Aspergillus fumigatus [3]): > 64 µg/mL
- MIC (Aspergillus fumigatus [3]): > 64 µg/mL
- MFC (Cryptococcus neoformans [4]): > 64 µg/mL
- MIC (Cryptococcus neoformans [4]): 1 µg/mL (≈ 3.27 µM)
- MIC (Candida albicans [5]): 16 µg/mL (≈ 52.2 µM)
- MFC (Pichia kudriavzevii [6]): 64 µg/mL (≈ 209 µM)
- MIC (Pichia kudriavzevii [6]): 32 µg/mL (≈ 104 µM)
- MFC (Candida albicans [7]): > 64 µg/mL
- MIC (Candida albicans [7]): 0.125 µg/mL (≈ 0.408 µM)
- MIC50 [8]: 4 µg/mL (≈ 13.1 µM)
- MIC90 [8]: 8 µg/mL (≈ 26.1 µM)
- MIC (Candida albicans [9]): > 64 µg/mL
- MFC (Aspergillus niger): > 64 µg/mL
- MIC (Aspergillus niger): > 64 µg/mL
- MFC (Aspergillus fumigatus [10]): > 64 µg/mL
- MIC (Aspergillus fumigatus [10]): > 64 µg/mL
- MFC (Malassezia furfur): > 64 µg/mL
- MIC (Malassezia furfur): 4 µg/mL (≈ 13.1 µM)
- MIC50 (Candida tropicalis): 0.5 µg/mL (≈ 1.63 µM)
- MIC90 (Candida tropicalis): 1 µg/mL (≈ 3.27 µM)
- MIC50 (Pichia kudriavzevii [11]): 64 µg/mL (≈ 209 µM)
- MIC90 (Pichia kudriavzevii [11]): 64 µg/mL (≈ 209 µM)
- MFC (Aspergillus fumigatus [12]): > 64 µg/mL
- MIC (Aspergillus fumigatus [12]): > 64 µg/mL
- MFC [13]: > 64 µg/mL
- MIC [13]: 4 µg/mL (≈ 13.1 µM)
- MIC50 (Cryptococcus neoformans [14]): 2 µg/mL (≈ 6.53 µM)
- MIC90 (Cryptococcus neoformans [14]): 4 µg/mL (≈ 13.1 µM)
- MFC (Mucor racemosus): > 64 µg/mL
- MIC (Mucor racemosus): > 64 µg/mL
- MIC (Candida albicans [15]): 64 µg/mL (≈ 209 µM)
- MIC (Candida albicans [16]): 16 µg/mL (≈ 52.2 µM)
